# Compounds with a hit are over-represented: about 1.7% of the library has one in this group of screens.
# CSC inhib – blocks cancer stem cells; cancer stem cell-like cells viability, luminescence; inhibition, % at 7.5 µM; 1.1% of 300,000 active; AID 2717; in the data active means inhibition above about 75%; tested in HMLE shEcad cells
# PfHsp90 set2 – reduces growth (ATP signal) of yeast expressing P. falciparum Hsp90 | S. cerevisiae expressing PfHsp90, BacTiter-Glo ATP, 48 h; yeast lacking PDR1 and PDR3 efflux regulators | inhibition, % at 9.4 µM | 0.32% of 310,000 active | AID 504621;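 active means every replicate shows inhibition above about 80%, whatever the replicate mean, limit read from the data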;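 further: 0% = DMSO neutral controls and 100% = 20 µM radicicol positive controls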
# Rtt109 HAT inh – blocks Candida albicans Rtt109/Vps75 acetyltransferase activity. Q5AAJ8. purified Rtt109/Vps75, ThioGlo CoA-SH fluorescence, 4 h. inhibition, % at 34.9 µM. 0.16% of 330,000 active. AID 540336;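 active means inhibition of at least 50% in every replicate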
# Target sequence (Q5AAJ8 whole entry, looked up): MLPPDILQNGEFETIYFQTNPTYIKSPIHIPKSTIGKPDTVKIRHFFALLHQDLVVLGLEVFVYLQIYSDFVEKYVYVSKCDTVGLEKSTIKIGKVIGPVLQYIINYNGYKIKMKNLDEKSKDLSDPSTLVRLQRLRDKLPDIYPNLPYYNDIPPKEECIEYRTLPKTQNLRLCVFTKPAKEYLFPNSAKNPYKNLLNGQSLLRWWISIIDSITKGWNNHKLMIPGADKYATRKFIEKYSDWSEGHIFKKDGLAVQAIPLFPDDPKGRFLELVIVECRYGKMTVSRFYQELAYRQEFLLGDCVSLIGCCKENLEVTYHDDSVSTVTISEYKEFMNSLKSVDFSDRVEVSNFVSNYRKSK
# PglD DTNB – inhibitors of Campylobacter jejuni PglD acetyltransferase; purified PglD enzyme, DTNB colorimetric CoA detection; inhibition, % at 12.5 µM; 0.098% of 360,000 active; AID 602405; in the data active means inhibition above about 16%, passing the limit was not always enough
# FN deposition inh – fibronectin deposition inhibition; 0.086% of 350,000 active; inhibition, % at 12.6 µM; AH1F fibroblasts, Alexa488-fibronectin deposition fluorescence, overnight;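 active means mean inhibition across replicates of 30% or more, regardless of how many single replicates reach that level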;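 further: positive control wells lacked labelled fibronectin entirely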
#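 Assay system: AH1F fibroblasts assembling fluorescent fibronectin matrix; Amount: 10000 AH1F cells per well; Buffer or medium: DMEM, 2% serum; Probe or stimulus: Alexa488-fibronectin, 24 nM final in well; Doses: single compound dose, delivered by pin transfer; Incubation: 1 h adhesion, overnight exposure; Measured by: fluorescence 485/525 nm; Read-out: fibronectin deposition inhibition.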
# SKKanGAS inh – inhibitors of SKKanGAS S. pyogenes growth in kanamycin (SK-promoter or general growth effect). BacTiter-Glo, 6 h. inhibition, % at 7.5 µM. 1.3% of 300,000 active;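 active means mean replicate score, as percent of positive control median, at least 50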;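 further: strain carries kanamycin resistance gene driven by streptokinase promoter and grows in 40 µg/ml kanamycin; loss of luminescence reflects streptokinase promoter inhibition or plain growth inhibition; 0% = median of DMSO wells and 100% = positive control at its reference dose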
# Numbers without * were called inactive; ? = inconclusive; · = no result shown; ! = not confirmed by another sample.
SMILES,CSC inhib,PfHsp90 set2,Rtt109 HAT inh,PglD DTNB,FN deposition inh,SKKanGAS inh
Cc1ccc(C(=O)NC(=S)NNC(=O)c2ccccc2O)cc1,59,16,-1,-2,10,102*
C[C@@H]1CN([C@H](C)CO)C(=O)c2cc(NC(=O)CCN3CCOCC3)ccc2O[C@H]1CN(C)S(=O)(=O)c1ccc(Cl)cc1,·,·,·,3,·,·
C[C@H](CO)N1C[C@H](C)[C@H](CN(C)S(C)(=O)=O)Oc2ccc(NS(=O)(=O)c3cccs3)cc2CC1=O,·,·,·,1,·,·
CCN(Cc1ccccc1)S(=O)(=O)c1ccc(C(=O)Nc2nnc(-c3ccccc3OC)o2)cc1,6,-54,11,1,0,94*
CCCCN(CCCC)c1nc(-c2ccncc2)nc2ccccc12,101*,-28,3,·,5,97*
O=C1NCCOCn2nncc2CC[C@H]1Cc1cccc(Cl)c1,·,·,·,·,-3,·
CCCCOc1ccccc1C(=O)NNC(=S)NC(=O)c1ccccc1[N+](=O)[O-],20,1,-11,5,1,77*
O=[N+]([O-])c1ccc(N2CCCCC2)c(Cl)c1N1CCCCC1,10,14,0,3,-6,93*
COC(=O)c1cc(=O)n(Cc2ccc(F)cc2)c(=Nc2ccccc2)s1,86*,-4,4,·,-1,17
CCCCCCCCCCOC(=O)Cn1c(COc2ccc(Cl)cc2)[n+](C)c2ccccc21,109*,106*,-4,-1,11,108*
C[C@@H]1CN([C@@H](C)CO)C(=O)CCCn2cc(nn2)CO[C@H]1CN(C)Cc1cccc(C(F)(F)F)c1,·,·,·,-2,8,·
O=S(=O)(c1ccccc1F)N1CC[C@H]2[C@H](CO)Nc3ccc(-c4cccc(F)c4)cc3[C@H]21,·,·,·,4,34*,·
Cc1noc(C)c1NC(=O)Nc1ccc2c(c1)C(=O)N(C)[C@@H]1CC[C@H](CC(=O)N(C)C)O[C@@H]1CO2,·,·,·,1,-30,·
COc1ccccc1CN1CN(S(=O)(=O)c2ccccc2)c2nc3ccccc3nc21,4,-17,-6,·,4,50*
S=C1NC[C@H](Cc2ccccc2)N1CC1CCN(CCCC2CCCC2)CC1,·,8,5,-1,15,·
O=C(Nc1nnc(-c2cccs2)o1)c1cccc(Oc2ccccc2)c1,63,51,15,-3,11,·
CN1CCN(CC(=O)n2c3c(c4ccccc42)CCCC3)CC1,0,12,1,·,·,-6
O=C(NC12CC3CC(CC(C3)C1)C2)c1ccc(-c2ccc(Br)cc2)o1,6,-6,5,·,4,56*
C[C@H](CO)N1C[C@H](C)[C@@H](CN(C)S(=O)(=O)c2ccc(Cl)cc2)Oc2ccc(NC(=O)CCC(F)(F)F)cc2C1=O,·,·,·,1,·,·
CCCCCCCCCCCCCCCC(O)C(N)CO (stereo not drawn),56,22,11,1,-9,75*
COc1ccc(C(=O)NNC(=S)NC(=O)c2ccc(OC)cc2)cc1,2,15,-10,1,5,94*
O=C(N/N=C/c1cc([N+](=O)[O-])ccc1O)c1cccc2ccccc12,11,19,-2,-4,11,94*
Cc1ccc(NC(=O)CSc2nnc(CN3CCOCC3)n2C)cc1C,-4,-14,-2,·,12,-6
O=C(Cc1ccccc1)NNc1ccc2ccccc2c1,88*,5,0,·,·,20
O=C1NC[C@H](CC2CCCCC2)N(CCc2cc(C(F)(F)F)cc(C(F)(F)F)c2)C1=O,·,·,·,·,1,·
SMILES,CSC inhib,PfHsp90 set2,Rtt109 HAT inh,PglD DTNB,FN deposition inh,SKKanGAS inh
N#C/C(=C/c1ccc(N2CCCCC2)o1)c1cccc(F)c1,11,-33,5,6,·,-29
O=C(c1ccc2c(c1)OCO2)N1CC2(C1)[C@H](c1ccccc1)[C@H](CO)N2C(=O)C1CC1,·,·,·,·,-6,·
Cc1sc2ncnc(N/N=C/c3cccc(O)c3)c2c1C,-6,4,8,·,·,-3
C[C@H](CO)N1C[C@H](C)[C@@H](CN(C)Cc2cncnc2)Oc2ncc(-c3ccc(C#N)cc3)cc2C1=O,·,·,·,6,-3,·
O=C(NCc1ccc2c(c1)OCO2)c1ccc(CS(=O)Cc2cccc(Cl)c2)o1 (stereo not drawn),-16,4,52*,-5,6,1
O=C(NCc1cccnc1)Nc1cccc(NC(=O)NCc2cccnc2)c1,-5,·,1,0,12,3
Cn1cccc1-c1nc2ccccc2n1Cc1ccccc1,88*,-3,-3,1,·,-5
COCC(=O)N(C)C[C@H]1Oc2cc(C#C[C@@H](C)O)ccc2S(=O)(=O)N([C@H](C)CO)C[C@@H]1C,·,·,·,2,11,·
O=C(NNC(=O)c1ccccc1-c1ccccc1C(=O)O)c1ccccc1,-9,-12,1,·,0,-5
Nn1cnc2c(c1=O)C1(CCCCC1)Cc1ccccc1-2,-1,-20,1,·,5,-7
CCc1ccc(C=C2SC(=S)N(CCCC(=O)Nc3ccc(C(=O)O)cc3)C2=O)cc1,·,·,·,3,-14,·
O=C(NCc1ccco1)c1cc2ccc(O)cc2oc1=O,20,·,1,·,·,60*
Cc1ccc(N(C)/N=C/c2ccc(Cl)cc2Cl)nn1,10,-34,-7,-4,-10,1
N#C[C@@H]1[C@H](c2ccccc2C2=CCCC2)[C@H](CO)N1C(=O)C1CCCC1,·,·,·,·,2,·
CCC(=O)NC(c1ccc(OC)cc1)c1cc(Cl)c2cccnc2c1O (stereo not drawn),119*,52,5,·,14,40
C[C@@H]1CCCCO[C@H](CN(C)Cc2ccc(C(=O)O)cc2)[C@H](C)CN([C@@H](C)CO)C(=O)c2cc(NC(=O)C3CCCCC3)ccc2O1,·,·,·,2,·,·
COc1ccc(C(C[N+](=O)[O-])c2c(C)[nH]n(-c3ccccc3)c2=O)cc1 (stereo not drawn),2,117*,4,-2,-4,5
O=C(NC12CC3CC(CC(C3)C1)C2)c1ccc([N+](=O)[O-])o1,80*,0,-4,4,-5,93*
NC(=NCCCCCCN=C(N)/N=C(\N)Nc1ccc(Cl)cc1)/N=C(\N)Nc1ccc(Cl)cc1,78*!,51,?,-2,0,103*
COc1ccc(/C=C/C(=O)NC(=S)NN2CCCCC2c2cccnc2)cc1OC (stereo not drawn),0,9,-2,·,1,-3
Cc1ccc(C(=O)NNC(=S)NC(=O)c2ccco2)cc1,17,-47,-2,·,·,73*
O=C(O)C(Cc1ccccc1)N1C(=O)/C(=C/c2ccccc2)SC1=S (stereo not drawn),-3,-12,53*,-3,8,-26
